ChEMBL document CHEMBL1131453, “Design of N-acylprolyltyrosine "tripeptoid" analogues of neurotensin as potential atypical antipsychotic agents” (J Med Chem, 1998)
Peptide text beside a SMILES is read from it. * marks the point of attachment. Nonanoyl = CCCCCCCCC(=O)*; Hexanoyl = CCCCCC(=O)*; Pentanoyl = CCCCC(=O)*

Assays:
Mus musculus = test: Compound was tested in vivo for its ability to antagonize apomorphine-induced climbing response in mice upon intraperitoneal administration; type: functional; details: ip
Procedure, shortened: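 C57BL/6 male mice, 22–25 g, adapted 1 h in wire mesh cages. Compound in saline with 3% Tween 80 given ip 15 min before apomorphine 5.0 mg/kg sc (in saline with 0.1% ascorbic acid). Climbing scored 0–4 every 2 min, 30 readings, from 15 min after apomorphine. Totals are expressed as % of vehicle control. ED50 with 95% confidence limits by log-dose linear regression, 8–16 mice per dose.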

Rattus norvegicus [1] = test: Compound was tested in vivo for its ability to antagonize extrapolatory behavior impairment induced by DOPA in rats upon intraperitoneal administration; type: functional; details: ip
Procedure, shortened: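 Outbred albino male rats, 180–200 g, placed in a water-plunged cylinder (22 °C) and must dive under its edge within 2 min; non-escapers discarded. A day later, Madopar (100 mg/kg L-DOPA + 25 mg/kg benserazide in 3% Tween 80) is given ip 60 min before testing. Compound in saline + 3% Tween 80 is given ip 10 min before Madopar. Successful escapes are recorded. ED50 with 95% confidence limits by linear regression, eight rats per dose.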

Rattus norvegicus [2] = test: Compound was tested in vivo for its ability to induce catalepsy in rats upon intraperitoneal administration; type: functional; details: ip
Procedure, shortened: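 Adult outbred male rats, 200–250 g, dosed ip with compound in saline containing 3% Tween 80. Forepaws placed on a bar 7 cm high (Morpurgo apparatus) at 0.5, 1.0, 1.5 and 2 h. Bar time scored 0–3, tested twice per session at 2-min intervals. Scores are given as percent of the maximal cumulative score (15).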

[3] = Acute toxicity on male outbred albino mice upon intraperitoneal administration; details: mouse, in vivo, ip
Procedure, shortened: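 Male outbred albino mice (Moscow region), 20–25 g, housed five per cage with free food and water at 21–22 °C, 40–50% humidity, 12/12 h light/dark. Single ip injection at doses up to 500–1000 mg/kg. Surviving animals were counted 2, 24 and 48 h after injection.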

Row | Compound | ED50 (Mus musculus) | ED50 (Rattus norvegicus [1]) | ED50 (Rattus norvegicus [2]) | LD50 [3]
1 | CC(C)(C)OC(=O)N1CCC[C@H]1C(=O)N[C@@H](Cc1ccc(O)cc1)C(N)=O | 2.5 mg/kg | – | – | –
2 | NC(=O)[C@H](Cc1ccc(O)cc1)NC(=O)[C@H]1CCCN1 | 3.6 mg/kg | – | – | –
3 | NC(=O)[C@@H](Cc1ccc(O)cc1)NC(=O)[C@@H]1CCCN1 | > 16 mg/kg | – | – | –
4 | CC(C)(C)OC(=O)N1CCC[C@@H]1C(=O)N[C@@H](Cc1ccc(O)cc1)C(N)=O | 0.4 mg/kg | – | – | –
5 | NC(=O)[C@H](Cc1ccc(O)cc1)NC(=O)[C@@H]1CCCN1C(=O)Cc1ccccc1 | 2.2 mg/kg | 1.5 mg/kg | > 1000 mg/kg | > 1000 mg/kg
6 | NC(=O)[C@H](Cc1ccc(O)cc1)NC(=O)[C@H]1CCCN1C(=O)Cc1ccccc1 | 4.9 mg/kg | – | – | –
7 | NC(=O)[C@@H](Cc1ccc(O)cc1)NC(=O)[C@@H]1CCCN1C(=O)Cc1ccccc1 | > 8 mg/kg | – | – | –
8 | NC(=O)[C@H](Cc1ccc(O)cc1)NC(=O)[C@@H]1CCCN1 | 3.4 mg/kg | 1.6 mg/kg | > 500 mg/kg | > 500 mg/kg
9 | CCCCCC(=O)N1CCC[C@H]1C(=O)N[C@@H](Cc1ccc(O)cc1)C(N)=O (Hexanoyl-Pro-Tyr-NH2) | 0.5 mg/kg | 0.4 mg/kg | > 500 mg/kg | > 500 mg/kg
10 | CCCCCCCCC(=O)N1CCC[C@H]1C(=O)N[C@@H](Cc1ccc(O)cc1)C(N)=O (Nonanoyl-Pro-Tyr-NH2) | 0.5 mg/kg | – | – | –
11 | CCCCC(=O)N1CCC[C@H]1C(=O)N[C@@H](Cc1ccc(O)cc1)C(N)=O (Pentanoyl-Pro-Tyr-NH2) | 3.2 mg/kg | – | – | –
12 | CN1CCN(C2=Nc3cc(Cl)ccc3Nc3ccccc32)CC1 [CLOZAPINE] | – | 20 mg/kg | > 32 mg/kg | –
13 | O=C(CCCN1CCC(O)(c2ccc(Cl)cc2)CC1)c1ccc(F)cc1 [HALOPERIDOL] | 0.1 mg/kg | 0.14 mg/kg | 0.5 mg/kg | 35 mg/kg
14 | CCN1CCC[C@H]1CNC(=O)c1cc(S(N)(=O)=O)ccc1OC [LEVOSULPIRIDE] | 17.5 mg/kg | 16.5 mg/kg | > 120 mg/kg | 250 mg/kg
15 | CCN1CCC[C@H]1CNC(=O)c1c(OC)ccc(Br)c1OC [REMOXIPRIDE] | 1.2 mg/kg | 0.31 mg/kg | 8.7 mg/kg | 302 mg/kg
